GPR7 antagonist: antagonists of human GPR7 (neuropeptides B/W receptor 1) | P48145 | GPR7-expressing cells, fluorescence antagonist assay | inhibition, % at 4.4 µM | 1.1% of 290,000 active; in the data active = inhibition above about 16%, passing the limit was not always enough;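 also: cells stimulated with the agonist NPW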
OX1R antag-1: OX1R (human) antagonism; OX1R-expressing cells, FRET antagonist read-out; inhibition, % at 6.6 µM; 1.8% of 330,000 active; O43613; in the data active = inhibition mostly above about 38%, no sharp cut-off; inactive = mostly below about 40%
Target sequence (O43613 whole entry, looked up): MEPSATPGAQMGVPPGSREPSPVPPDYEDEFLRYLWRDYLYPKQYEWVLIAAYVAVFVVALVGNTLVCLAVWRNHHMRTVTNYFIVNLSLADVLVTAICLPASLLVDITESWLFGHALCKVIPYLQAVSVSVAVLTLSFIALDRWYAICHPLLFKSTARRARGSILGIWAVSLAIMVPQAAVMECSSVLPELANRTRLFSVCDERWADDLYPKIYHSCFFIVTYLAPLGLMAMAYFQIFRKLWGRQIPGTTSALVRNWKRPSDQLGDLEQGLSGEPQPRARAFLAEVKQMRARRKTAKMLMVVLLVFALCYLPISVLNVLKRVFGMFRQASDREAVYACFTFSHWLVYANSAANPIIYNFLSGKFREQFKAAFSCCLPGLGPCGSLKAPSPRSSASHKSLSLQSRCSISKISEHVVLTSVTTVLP
CHO parental Ca: counter-screen for OX1R antagonists: effect in parental CHO cells; parental CHO-K1, ATP-induced calcium, Fluo-8 fluorescence; inhibition, % at 5.6 µM; 0.63% of 330,000 active;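 active = inhibition above that plate's mean sample inhibition plus 3 SD, cut at about 26% in these data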
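Test system: parental CHO cells; detection: calcium-sensitive Fluo-8 fluorescence; evaluation: percent inhibition of calcium signal; also added: ATP as calcium-mobilizing challenge; repeats: one well per compound; control set: ATP-challenged DMSO wells low, unchallenged DMSO wells high; compound: single nominal dose of 5.6 µM per compound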
TAAR1 agonist: agonists of human TAAR1; CHO RD-HGA16 TAAR1, Fluo-8 calcium fluorescence; vehicle wells 0%, saturating PEA agonist 100%; AID 624467; activation, % at 3 µM; 0.99% of 360,000 active;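 active = activation above the mean activation of all test compounds in the run plus 3 SD, cut at about 38% in these data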
Target sequence (Q96RJ0 whole entry, looked up): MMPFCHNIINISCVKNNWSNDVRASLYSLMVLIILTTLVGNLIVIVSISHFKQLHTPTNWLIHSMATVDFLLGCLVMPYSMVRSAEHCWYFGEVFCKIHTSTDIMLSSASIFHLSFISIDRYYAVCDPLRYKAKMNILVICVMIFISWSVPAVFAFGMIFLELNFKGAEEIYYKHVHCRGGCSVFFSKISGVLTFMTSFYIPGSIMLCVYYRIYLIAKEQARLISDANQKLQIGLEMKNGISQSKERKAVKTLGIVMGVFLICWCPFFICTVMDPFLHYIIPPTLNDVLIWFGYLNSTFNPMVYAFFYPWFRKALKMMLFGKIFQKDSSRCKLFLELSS
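System: CHO RD-HGA16 cells carrying human TAAR1 plus Gα16; Incubation: 17-24 h seeding, 75 min 37 °C dye, 30 min RT; Measured by: Fluo-8 fluorescence, 5 s baseline then 140 s kinetic read; Control set: DMSO and PEA EC100; Replication: single well for each compound.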
TAAR1 antagonist: human TAAR1 antagonism; AID 624466; inhibition, % at 3 µM; Q96RJ0; 1.5% of 360,000 active; CHO RD-HGA16 TAAR1, Fluo-8 calcium fluorescence, antagonist;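 active = inhibition above a per-plate cutoff, the mean inhibition of test compounds on that plate plus 3 SD, cut at about 49% in these data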
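Test system – hTAAR1-expressing CHO RD-HGA16 cells, Gα16-coupled · Also added – β-PEA at EC80 concentration, post-compound challenge · Compound – 3 µM, single point · Incubation – dye loading 75 min at 37 °C, then 30 min room temperature · Measured by – Fluo-8 intracellular calcium dye fluorescence, real-time kinetic reads · Benchmarks – vehicle and agonist controls · Replicates – singlicate, one well per test compound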
OX1R antag-2: antagonists of human orexin 1 receptor; O43613; CHO/OX1R cells, Fluo-8 calcium fluorescence, orexin A; inhibition, % at 5 µM; 0.43% of 330,000 active; AID 434989;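 active = inhibition above its plate's threshold, mean inhibition of all tested compounds on the plate plus 3 SD, cut at about 37% in these data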
TAAR1 nonsel count: counter-screen for TAAR1 antagonists: nonselective antagonists. shares compounds with TAAR1 antagonist. counterscreen cell line, calcium fluorescence, antagonist mode. inhibition, % at 3 µM. 77% of 2,400 active. AID 651780; in the data active = inhibition above about 22%;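 also: CHO-Ga16 host cells stimulated with ATP at an EC80 level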
TAAR1 antag conf: confirmation of human TAAR1 antagonists; AID 651785; shares compounds with TAAR1 antagonist; 40% of 2,400 active; inhibition, % at 3 µM; TAAR1-expressing cells, fluorescence antagonist read-out; in the data active = inhibition above about 49%;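 also: CHO-Ga16 host cells challenged with agonist PEA near its EC80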
Ga16 ag counter: nonselective Ga16 agonist in TAAR1 antagonist counter-screen | shares compounds with TAAR1 antagonist | Ga16-expressing cells, calcium fluorescence, agonist counterscreen | activation, % at 3 µM | 18% of 2,400 active; in the data active = activation above about 12%
TAAR1 ag count: activates human TAAR1 in antagonist counter-screen | shares compounds with TAAR1 antagonist | 2% of 2,400 active | activation, % at 3 µM | AID 651955 | hTAAR1 cell line, fluorescence activation, agonist mode; in the data active = activation above about 37%;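 also: CHO cells stably expressing TAAR1 with calcium dye readout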
Of the large screens only hits and unclear results are named; the others gave an inactive call (follow-up assays come after a bar, where shown). Hits are enriched below; roughly 4.6% of the tested compounds scored in any of these assays.

CCc1ccc2[nH]c(=O)c(CN(Cc3ccco3)S(=O)(=O)c3ccc4c(c3)OCCO4)cc2c1	none
O=C(COc1ccc([N+](=O)[O-])cc1)N1CCc2ccccc2C1	none
CCc1cccc(NC(=O)CSCc2cc(=O)[nH][nH]2)c1	TAAR1 antagonist 105 | TAAR1 nonsel count inactive | TAAR1 antag conf inactive | Ga16 ag counter inactive | TAAR1 ag count inactive
O=C(Nc1nc(SCc2ccc(F)cc2)ns1)c1ccco1	none
O=C(COC(=O)c1nn(CCO)c(=O)c2ccccc12)Nc1ccc(Cl)c(Cl)c1	none (no result: GPR7 antagonist)
O=C(NCc1ccccc1)C(c1ccc(-c2ccccc2)cc1)N1CCN(C(=O)C2CCCO2)CC1 (centres undefined)	none (no result: GPR7 antagonist, OX1R antag-1, CHO parental Ca, OX1R antag-2)
O=C(N/N=C/C=C/c1ccccc1[N+](=O)[O-])c1cc(-c2ccccc2)n[nH]1	TAAR1 antagonist 60.2 | TAAR1 nonsel count 23.6 | TAAR1 antag conf inactive | Ga16 ag counter inactive | TAAR1 ag count inactive
CN(c1ccccc1)S(=O)(=O)c1cccc(NC(=O)c2nn(C)c(=O)c3ccccc23)c1	TAAR1 antagonist 59 (no result: GPR7 antagonist) | TAAR1 nonsel count 25 | TAAR1 antag conf inactive | Ga16 ag counter inactive | TAAR1 ag count inactive
COc1ccc(CNC(=O)COc2ccc(S(=O)(=O)N3CCCCC3)cc2Cl)cc1	TAAR1 antagonist 73.0 | TAAR1 nonsel count 26.2 | TAAR1 antag conf inactive | Ga16 ag counter inactive | TAAR1 ag count inactive
O=C(CNC(=O)c1nc[nH]c1C(=O)NCc1ccccc1)OCc1ccccc1	TAAR1 antagonist 66.5 | TAAR1 nonsel count 37.2 | TAAR1 antag conf 56.5 | Ga16 ag counter inactive | TAAR1 ag count inactive
COc1ccc2c(c1)c(=O)oc1cc(OC(C(=O)O)c3ccccc3)ccc12 (centres undefined)	TAAR1 antagonist 103.9 | TAAR1 nonsel count inactive | TAAR1 antag conf inactive | Ga16 ag counter inactive | TAAR1 ag count inactive
CC(=O)c1sc(NC(=O)COc2c(C)cc(Cl)cc2C)nc1C	none (no result: TAAR1 agonist, TAAR1 antagonist)
Cc1ccc(OCCNS(=O)(=O)c2ccc(N3CCCC3=O)cc2)cc1	none
COc1ccc(-n2nc(C(=O)NCC(=O)N3CCC(C)CC3)c3ccccc3c2=O)cc1Cl	TAAR1 antagonist 48.6 | TAAR1 nonsel count inactive | TAAR1 antag conf inactive | Ga16 ag counter inactive | TAAR1 ag count inactive
COc1cc(NC(=O)C2CC(=O)N(Cc3ccco3)C2)cc(OC)c1 (centres undefined)	none (no result: GPR7 antagonist)
O=C(COC(=O)CN1C(=O)NC2(CCCC2)C1=O)Nc1ccccc1C(F)(F)F	none (no result: GPR7 antagonist)
O=C(c1cc(-c2ccccc2Cl)nc2ccc(Br)cc12)N1CCN(c2ccccn2)CC1	TAAR1 antagonist 59.1 | TAAR1 nonsel count 30.3 | TAAR1 antag conf inactive | Ga16 ag counter inactive | TAAR1 ag count inactive
C=CCc1cc(/C=C/c2nc(O)c([N+](=O)[O-])c(=O)[nH]2)cc(OC)c1O	none
COc1ccccc1-c1cc(NC(C)=O)c2ncc(-c3cccc(C(C)=O)c3)n2c1	TAAR1 antagonist 86 (no result: GPR7 antagonist, OX1R antag-1, CHO parental Ca, OX1R antag-2) | TAAR1 nonsel count 32 | TAAR1 antag conf 53 | Ga16 ag counter inactive | TAAR1 ag count inactive
COc1cc(C)ccc1OCc1cc(C(=O)N2C[C@H]3CC[C@H]2C3)no1	TAAR1 antagonist 102 | TAAR1 nonsel count inactive | TAAR1 antag conf inactive | Ga16 ag counter inactive | TAAR1 ag count inactive
CCCc1c(-c2ccccc2OC)ncn1CCc1ccccc1OC	none (no result: GPR7 antagonist, OX1R antag-1, CHO parental Ca, OX1R antag-2)
COc1ccc(NC(=O)C2CC(=O)N(CCc3ccc(F)cc3)C2)c(OC)c1 (centres undefined)	none
CC(C)(C)OC(=O)NCc1ccc(CNC(=O)c2[nH]cnc2C(=O)NCC(=O)OCc2ccccc2)cc1	TAAR1 antagonist 91.8 | TAAR1 nonsel count 48.9 | TAAR1 antag conf 66.5 | Ga16 ag counter 12.5 | TAAR1 ag count inactive
CCOc1cc(/C=C\c2nc(O)c([N+](=O)[O-])c(=O)[nH]2)ccc1OC(C)C	none
COc1ccc(-c2c(-c3ccccc3)c(C(=O)C(=O)NCCCN(C)C)n3ccc4cc(OC)c(OC)cc4c23)cc1OC	none
O=C(Nc1nc(-c2nc3ccccc3s2)cs1)c1ccc(S(=O)(=O)N2CCOCC2)cc1	OX1R antag-1 67, CHO parental Ca 32, TAAR1 antagonist 69 | TAAR1 nonsel count 52 | TAAR1 antag conf 70 | Ga16 ag counter 22 | TAAR1 ag count inactive
COc1cccc(Nc2nc(-c3sc(NC(=O)c4ccco4)nc3C)cs2)c1	TAAR1 antagonist 52.4 | TAAR1 nonsel count 21.6 | TAAR1 antag conf inactive | Ga16 ag counter inactive | TAAR1 ag count inactive
CSc1cccc(NC(=O)CCn2c(=O)c3cccn3c3cccnc32)c1	TAAR1 antagonist 57 | TAAR1 nonsel count 25 | TAAR1 antag conf inactive | Ga16 ag counter inactive | TAAR1 ag count inactive
O=C(c1ccc(NS(=O)(=O)c2ccc(F)cc2)cc1)N1CCCCCC1	none (no result: GPR7 antagonist)
CCOC(=O)C1=C[C@@H](CC)N(S(=O)(=O)c2ccc([N+](=O)[O-])cc2)[C@H]1c1ccccc1	TAAR1 antagonist 72 (no result: GPR7 antagonist, OX1R antag-1, CHO parental Ca, OX1R antag-2) | TAAR1 nonsel count 30 | TAAR1 antag conf inactive | Ga16 ag counter inactive | TAAR1 ag count inactive
C=CCN1CC(c2nc3ccccc3n2Cc2cccc3ccccc23)CC1=O (centres undefined)	none
Brc1ccc(Nc2nc(-c3cccnc3)cs2)cc1	none
CCn1c(/C=C2\C(=O)N(C)c3ccccc32)nc2ccccc2c1=O	none
CCCOc1ccc(C(=O)NCC2OCCc3ccccc32)cc1OC (centres undefined)	none
Cc1cc(C)n(-c2nc(NC(C)(C)C)nc(NC(C)(C)C)n2)n1	none
O=C(CSc1nc2ccccc2s1)N1c2ccccc2Sc2ccc(C(F)(F)F)cc21	none
O=c1c2ccccc2nc(/C=C/c2cccnc2)n1CCc1ccccc1	TAAR1 antagonist 60 | TAAR1 nonsel count inactive | TAAR1 antag conf inactive | Ga16 ag counter inactive | TAAR1 ag count inactive
Cc1cc2[nH]cnc2c([N+](=O)[O-])c1C	none
Cc1cc(CNC(=S)Nc2cccc(Cl)c2Cl)nn1C	none
COc1cccc(N2CCN(c3ncnc4c3cnn4-c3ccc(C)cc3C)CC2)c1	OX1R antag-1 43, CHO parental Ca 42, TAAR1 antagonist 96 | TAAR1 nonsel count 48 | TAAR1 antag conf 65 | Ga16 ag counter inactive | TAAR1 ag count inactive

Source: PubChem BioAssay
